Data as given in ChEMBL document CHEMBL3045798, “Toxic reactivity of wheat (Triticum aestivum) plants to herbicide isoproturon” (J Agric Food Chem, 2008).
Converted amounts (≈) assume the structure as drawn.

Tests used:
Triticum aestivum [1] = experiment: Increase in APX activity in leaves of Triticum aestivum cv. Ning 13 (wheat) seedlings grown on soils containing compound at 5 to 10 mg/kg for 10 days relative to untreated control; assay type: ADME, organism-based; parameters: dose 5-10 mg/kg; conditions: in vivo, 240 h
Triticum aestivum [2] = experiment: Toxicity in Triticum aestivum cv. Ning 13 (wheat) seedlings assessed as inhibition of shoot growth measured as dry weight grown on soils containing compound at 2 to 20 mg/kg for 10 days; assay type: organism-based; parameters: dose 2-20 mg/kg; conditions: in vivo, 240 h
Procedure, shortened: (§1)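 Surface-sterilized seeds germinated 8 h at 25 °C, then grown 10 days (third leaf) in soil at 0, 2, 3.5, 5, 10, 20 mg/kg, watered to 60–70% water content, 12 h photoperiod, 300 µmol photons m-2 s-1, 25/20 °C. Elongation measured; dry mass after 70 °C for 72 h. Mean ± SD, n = 3.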

Triticum aestivum [3] = experiment: Reduction in APX activity in leaves of Triticum aestivum cv. Ning 13 (wheat) seedlings grown on soils containing compound at 20 mg/kg for 10 days relative to untreated control; assay type: ADME, organism-based; parameters: dose 20 mg/kg; conditions: in vivo, 240 h
Triticum aestivum [4] = experiment: Toxicity in Triticum aestivum cv. Ning 13 (wheat) seedlings assessed as reduction in shoot elongation grown on soils containing compound at 20 mg/kg for 10 days relative to untreated control; assay type: organism-based; parameters: dose 20 mg/kg; scale not given: the % may be the effect or the level left; conditions: in vivo, 240 h; procedure, shortened: as §1
Triticum aestivum [5] = experiment: Toxicity in Triticum aestivum cv. Ning 13 (wheat) seedlings assessed as reduction in chlorophyll content in leaves grown on soils containing compound at 2 mg/kg for 10 days relative to untreated control; assay type: organism-based; parameters: dose 2 mg/kg; scale not given: the % may be the effect or the level left; conditions: in vivo, 240 h
Procedure, shortened: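 Fresh leaf (0.1 g) from 10-day seedlings in spiked soil extracted in 80% acetone (pH 7.8, phosphate), spun 500g 10 min. Total chlorophyll calculated spectrophotometrically. Mean ± SD, n = 3.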

Triticum aestivum [6] = experiment: Reduction in CAT activity in roots of Triticum aestivum cv. Ning 13 (wheat) seedlings grown on soils containing compound at 10 to 20 mg/kg for 10 days by H2O2 consumption assay relative to untreated control; assay type: ADME, organism-based; parameters: dose 10-20 mg/kg; conditions: in vivo, 240 h
Triticum aestivum [7] = experiment: Induction of changes in GST activity in roots of Triticum aestivum cv. Ning 13 (wheat) seedlings grown on soils containing compound at 2 to 20 mg/kg for 10 days by CDNB dye based assay relative to untreated control; assay type: organism-based; parameters: dose 2-20 mg/kg; conditions: in vivo, 240 h
Procedure, shortened: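 Tissue extract from 10-day seedlings in soil with 0–20 mg/kg. Reaction: 100 mM potassium phosphate pH 7, 1 mM GSH, 1 mM CDNB (final; added last to start). Absorbance increase at 340 nm tracked over 15 min. Mean ± SD, n = 3.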

Triticum aestivum [8] = experiment: Reduction in CAT isoforms activity in leaves of Triticum aestivum cv. Ning 13 (wheat) seedlings grown on soils containing compound at 2 to 20 mg/kg for 10 days by PAGE method assay relative to untreated control; assay type: ADME, organism-based; parameters: dose 2-20 mg/kg; conditions: in vivo, 240 h
Procedure, shortened: (§2)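 Native PAGE, 5% stacking/10% separating gel, run at 4 °C (10 mA, then 15 mA), of tissue extracts from seedlings grown 10 days in soil at 0, 2, 3.5, 5, 10, 20 mg/kg. CAT bands: gel soaked in water 15 min, then 0.03% H2O2 25 min, washed, stained with 1% potassium ferricyanide plus 1% ferric chloride.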

Triticum aestivum [9] = experiment: Toxicity in Triticum aestivum cv. Ning 13 (wheat) seedlings assessed as reduction in root length grown on soils containing compound at 20 mg/kg for 10 days relative to untreated control; assay type: organism-based; parameters: dose 20 mg/kg; scale not given: the % may be the effect or the level left; conditions: in vivo, 240 h; procedure, shortened: as §1
Triticum aestivum [10] = experiment: Reduction in CAT isoforms activity in roots of Triticum aestivum cv. Ning 13 (wheat) seedlings grown on soils containing compound at 10 to 20 mg/kg for 10 days by PAGE method assay relative to untreated control; assay type: ADME, organism-based; parameters: dose 10-20 mg/kg; conditions: in vivo, 240 h; procedure, shortened: as §2
Triticum aestivum [11] = experiment: Induction of changes in GST activity in leaves of Triticum aestivum cv. Ning 13 (wheat) seedlings grown on soils containing compound at 2 to 20 mg/kg for 10 days by CDNB dye based assay relative to untreated control; assay type: organism-based; parameters: dose 2-20 mg/kg; conditions: in vivo, 240 h
Triticum aestivum [12] = experiment: Increase in CAT activity in roots of Triticum aestivum cv. Ning 13 (wheat) seedlings grown on soils containing compound at 2 to 5 mg/kg for 10 days by H2O2 consumption assay relative to untreated control; assay type: ADME, organism-based; parameters: dose 2-5 mg/kg; conditions: in vivo, 240 h
Triticum aestivum [13] = experiment: Reduction in CAT activity in leaves of Triticum aestivum cv. Ning 13 (wheat) seedlings grown on soils containing compound at 2 to 20 mg/kg for 10 days by H2O2 consumption assay relative to untreated control; assay type: ADME, organism-based; parameters: dose 2-20 mg/kg; conditions: in vivo, 240 h
Triticum aestivum [14] = experiment: Induction of lipid peroxidation in Triticum aestivum cv. Ning 13 (wheat) seedlings assessed as increase in TBARS level in leaves grown on soils containing compound at 10 mg/kg for 10 days relative to untreated control; assay type: organism-based; parameters: dose 10 mg/kg; conditions: in vivo, 240 h
Procedure, shortened: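 Wheat seeds surface-sterilized (5% hypochlorite, 10 min), germinated 8 h at 25 °C, sown in sieved field soil spiked with herbicide (0–20 mg/kg), watered to 60–70% water content, grown 10 days (12 h photoperiod, 25/20 °C). Fresh leaf (0.5 g) ground in 0.1% TCA, supernatant boiled 30 min with 0.5% TBA in 20% TCA; A532 minus A600, ε 155 mM-1 cm-1; n=3.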

[15] = Solubility in water at 20 degC; assay type: physicochemical
Triticum aestivum [16] = experiment: Induction of lipid peroxidation in Triticum aestivum cv. Ning 13 (wheat) seedlings assessed as increase in TBARS level in roots grown on soils containing compound at 2 to 20 mg/kg for 10 days relative to untreated control; assay type: organism-based; parameters: dose 2-20 mg/kg; conditions: in vivo, 240 h
Procedure, shortened: (§3)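 Seedlings grown 10 days in soil at 0–20 mg/kg. Frozen tissue (0.5 g) ground in 0.1% TCA, spun; supernatant heated 30 min in boiling water with 0.5% TBA in 20% TCA. A532 minus A600 read; TBARS calculated with ε 155 mM-1 cm-1. Mean ± SD, n = 3.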

Triticum aestivum [17] = experiment: Reduction in SOD activity in roots of Triticum aestivum cv. Ning 13 (wheat) seedlings grown on soils containing compound at 10 to 20 mg/kg for 10 days by PAGE method assay relative to untreated control; assay type: ADME, organism-based; parameters: dose 10-20 mg/kg; conditions: in vivo, 240 h
Triticum aestivum [18] = experiment: Reduction in SOD activity in roots of Triticum aestivum cv. Ning 13 (wheat) seedlings grown on soils containing compound at 10 to 20 mg/kg for 10 days by NBT dye reduction assay relative to untreated control; assay type: ADME, organism-based; parameters: dose 10-20 mg/kg; conditions: in vivo, 240 h
Procedure, shortened: (§4)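 Root crude extract from 10-day seedlings in soil at 0–20 mg/kg. Inhibition of NBT photoreduction in 50 mM phosphate pH 7.8 with 10 mM methionine and riboflavin, read at 560 nm. One unit inhibits NBT photoreduction to formazan by 50%. Mean ± SD, n = 3.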

Triticum aestivum [19] = experiment: Reduction in SOD activity in shoots of Triticum aestivum cv. Ning 13 (wheat) seedlings grown on soils containing compound at 10 to 20 mg/kg for 10 days by PAGE method assay relative to untreated control; assay type: ADME, organism-based; parameters: dose 10-20 mg/kg; conditions: in vivo, 240 h
Triticum aestivum [20] = experiment: Induction of lipid peroxidation in Triticum aestivum cv. Ning 13 (wheat) seedlings assessed as increase in TBARS level in leaves grown on soils containing compound for 10 days relative to untreated control; assay type: organism-based; conditions: in vivo, 240 h; procedure, shortened: as §3
Triticum aestivum [21] = experiment: Reduction in POD activity in roots of Triticum aestivum cv. Ning 13 (wheat) seedlings grown on soils containing compound at 20 mg/kg for 10 days by guaiacol oxidation relative to untreated control; assay type: ADME, organism-based; parameters: dose 20 mg/kg; conditions: in vivo, 240 h
Procedure, shortened: (§5)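 Crude leaf or root extract (Tris-HCl pH 7.8, EDTA, PVP; 15000g) from seedlings grown 10 days in soil with 0–20 mg/kg herbicide. Guaiacol oxidation read at 470 nm for 1 min in 100 mM potassium phosphate pH 7.0, 20 mM guaiacol, 10 mM H2O2. Mean ± SD, n = 3.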

Triticum aestivum [22] = experiment: Increase in POD activity in roots of Triticum aestivum cv. Ning 13 (wheat) seedlings grown on soils containing compound at 5 to 10 mg/kg for 10 days by guaiacol oxidation relative to untreated control; assay type: ADME, organism-based; parameters: dose 5-10 mg/kg; conditions: in vivo, 240 h; procedure, shortened: as §5
Triticum aestivum [23] = experiment: Increase in SOD activity in shoots of Triticum aestivum cv. Ning 13 (wheat) seedlings grown on soils containing compound at 2 to 10 mg/kg for 10 days by PAGE method assay relative to untreated control; assay type: ADME, organism-based; parameters: dose 2-10 mg/kg; conditions: in vivo, 240 h
Triticum aestivum [24] = experiment: Increase in SOD activity in roots of Triticum aestivum cv. Ning 13 (wheat) seedlings grown on soils containing compound at 2 to 10 mg/kg for 10 days by NBT dye reduction assay relative to untreated control; assay type: ADME, organism-based; parameters: dose 2-10 mg/kg; conditions: in vivo, 240 h; procedure, shortened: as §4
Triticum aestivum [25] = experiment: Increase in POD isoforms 1 to 5 activity in roots of Triticum aestivum cv. Ning 13 (wheat) seedlings grown on soils containing compound at 3.5 to 10 mg/kg for 10 days by PAGE method assay relative to untreated control; assay type: ADME, organism-based; parameters: dose 3.5-10 mg/kg; conditions: in vivo, 240 h
Triticum aestivum [26] = experiment: Increase in APX activity in roots of Triticum aestivum cv. Ning 13 (wheat) seedlings grown on soils containing compound at 5 to 10 mg/kg for 10 days relative to untreated control; assay type: ADME, organism-based; parameters: dose 5-10 mg/kg; conditions: in vivo, 240 h
Triticum aestivum [27] = experiment: Increase in POD activity in leaves of Triticum aestivum cv. Ning 13 (wheat) seedlings grown on soils containing compound at 5 to 10 mg/kg for 10 days by guaiacol oxidation relative to untreated control; assay type: ADME, organism-based; parameters: dose 5-10 mg/kg; conditions: in vivo, 240 h; procedure, shortened: as §5
Triticum aestivum [28] = experiment: Increase in SOD activity in roots of Triticum aestivum cv. Ning 13 (wheat) seedings grown on soils containing compound at 2 to 10 mg/kg for 10 days by PAGE method assay relative to untreated control; assay type: ADME, organism-based; parameters: dose 2-10 mg/kg; conditions: in vivo, 240 h
Triticum aestivum [29] = experiment: Reduction in APX activity in roots of Triticum aestivum cv. Ning 13 (wheat) seedlings grown on soils containing compound at 20 mg/kg for 10 days relative to untreated control; assay type: ADME, organism-based; parameters: dose 20 mg/kg; conditions: in vivo, 240 h
Triticum aestivum [30] = experiment: Increase in CAT isoforms activity in roots of Triticum aestivum cv. Ning 13 (wheat) seedlings grown on soils containing compound at 2 to 5 mg/kg for 10 days by PAGE method assay relative to untreated control; assay type: ADME, organism-based; parameters: dose 2-5 mg/kg; conditions: in vivo, 240 h; procedure, shortened: as §2
Triticum aestivum [31] = experiment: Reduction in POD activity in leaves of Triticum aestivum cv. Ning 13 (wheat) seedlings grown on soils containing compound at 20 mg/kg for 10 days by guaiacol oxidation relative to untreated control; assay type: ADME, organism-based; parameters: dose 20 mg/kg; conditions: in vivo, 240 h; procedure, shortened: as §5

## CC(C)c1ccc(NC(=O)N(C)C)cc1 [ISOPROTURON]
Triticum aestivum [1]
  Activity: Toxic
Triticum aestivum [2]
  Activity: Toxic
Triticum aestivum [3]
  Activity: Toxic
Triticum aestivum [4]
  Activity: 32%
Triticum aestivum [5]
  Activity: 11%
Triticum aestivum [6]
  Activity: Toxic
Triticum aestivum [7]
  Activity: Toxic
Triticum aestivum [8]
  Activity: Dose-dependent effect
Triticum aestivum [9]
  Activity: 44%
Triticum aestivum [10]
  Activity: Toxic
Triticum aestivum [11]
  Activity: Toxic
Triticum aestivum [12]
  Activity: Toxic
Triticum aestivum [13]
  Activity: Dose-dependent effect
Triticum aestivum [14]
  fold change (FC): > 2
[15]
  solubility: 55 µg/mL (≈ 267 µM)
Triticum aestivum [16]
  Activity: Non-toxic
Triticum aestivum [17]
  Activity: Toxic
Triticum aestivum [18]
  Activity: Toxic
Triticum aestivum [19]
  Activity: Toxic
Triticum aestivum [20]
  Activity: Dose-dependent effect
Triticum aestivum [21]
  Activity: Toxic
Triticum aestivum [22]
  Activity: Toxic
Triticum aestivum [23]
  Activity: Toxic
Triticum aestivum [24]
  Activity: Dose-dependent effect
Triticum aestivum [25]
  Activity: Toxic
Triticum aestivum [26]
  Activity: Toxic
Triticum aestivum [27]
  Activity: Toxic
Triticum aestivum [28]
  Activity: Toxic
Triticum aestivum [29]
  Activity: Toxic
Triticum aestivum [30]
  Activity: Toxic
Triticum aestivum [31]
  Activity: Toxic
